pIC50: −log10 of the molar value. Active and inactive are the calls of the source. The rule behind the calls is not given here.

Consider two compounds from ChEMBL document CHEMBL4321820, “Identification and Optimization of Mechanism-Based Fluoroallylamine Inhibitors of Lysyl Oxidase-like 2/3” (J Med Chem, 2019).

Data set [1] deals with Mus musculus. Nature of the data set: Antifibrotic activity in CCl4-induced BALB/c mouse model of liver fibrosis assessed as reduction in liver fibrosis area at 15 mg/kg, po administered once daily for 6 weeks by alpha-SMA staining based microscopy. The class given is functional, organism-based. Summed up: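 Female BALB/c mice given CCl4 i.p. (1 mL/kg of 25% CCl4 in olive oil) twice weekly for 6 weeks; sacrificed 48 h after last dose. Test articles oral, once daily: prophylactic weeks 1-6 or therapeutic weeks 4-6; imatinib control 50 mg/kg daily weeks 1-6. One formalin-fixed liver lobe stained for Picro Sirius Red and α-SMA; fibrotic area as % of total liver area; mean ± SEM, one-way ANOVA with Dunnett's test.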

Data set [2] deals with Mus musculus. As to the kind of experiment: Effect on plasma ALT level in CCl4-induced BALB/c mouse model of liver fibrosis at 5 to 15 mg/kg, po administered once daily at week 4 to 6. The data set is classed as ADME, organism-based. Conditions: in vivo. An outline of the steps:
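CCl4 liver fibrosis in female BALB/c mice: CCl4 i.p. (1 mL/kg 25% in olive oil) twice weekly for 6 weeks, sacrifice 48 h after final injection. Oral once-daily dosing weeks 1-6 or weeks 4-6; imatinib 50 mg/kg daily weeks 1-6. ALT and AST measured in plasma.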

Data set [3] in a line: Protein binding in dog plasma. The class given is ADME, cell-free, Canis lupus familiaris. Conditions: read-out: PPB (converted).
For data set [4], the target named is T1, Lysyl oxidase homolog 2 (Homo sapiens, UniProt Q9Y4K0).
T1 sequence (Q9Y4K0 whole entry): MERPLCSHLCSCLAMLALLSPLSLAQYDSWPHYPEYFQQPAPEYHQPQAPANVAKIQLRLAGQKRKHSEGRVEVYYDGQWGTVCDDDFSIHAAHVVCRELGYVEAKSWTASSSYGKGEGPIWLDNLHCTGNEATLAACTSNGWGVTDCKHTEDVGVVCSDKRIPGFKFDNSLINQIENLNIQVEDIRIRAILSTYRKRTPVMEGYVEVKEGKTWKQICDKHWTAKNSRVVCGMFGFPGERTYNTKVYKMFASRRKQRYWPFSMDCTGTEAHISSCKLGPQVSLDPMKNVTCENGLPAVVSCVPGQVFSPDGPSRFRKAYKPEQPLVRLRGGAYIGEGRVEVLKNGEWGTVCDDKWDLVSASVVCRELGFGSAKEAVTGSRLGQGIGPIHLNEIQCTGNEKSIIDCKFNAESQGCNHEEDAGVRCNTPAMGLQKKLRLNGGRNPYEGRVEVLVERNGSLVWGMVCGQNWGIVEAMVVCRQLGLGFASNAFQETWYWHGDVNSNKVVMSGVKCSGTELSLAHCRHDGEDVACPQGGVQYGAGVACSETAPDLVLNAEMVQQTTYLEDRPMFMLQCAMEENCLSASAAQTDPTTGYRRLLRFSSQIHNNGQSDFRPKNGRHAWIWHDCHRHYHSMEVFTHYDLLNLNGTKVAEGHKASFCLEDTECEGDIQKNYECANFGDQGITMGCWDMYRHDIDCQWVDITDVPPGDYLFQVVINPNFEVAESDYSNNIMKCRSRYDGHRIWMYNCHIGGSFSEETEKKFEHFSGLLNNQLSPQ
As to the kind of experiment: Substrate activity at recombinant human C-terminal His-tagged […] (1-774 residues) expressed in mouse myeloma cells assessed as oxidative turnover at 30 uM measured after 30 mins by horseradish peroxidase-coupled amplex red reagent-based fluorescence assay relative to DMSO. The class given is ADME, cell-based. To be noted: 0.5 h. An outline of the steps: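 LOXL2 incubated with compound, no substrate present. Hydrogen peroxide generation read by Amplex Red/HRP fluorescence (ex 565, em 590 nm). Oxidative turnover at 30 min expressed relative to DMSO.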

Data set [5] in a line: Stability in dog plasma assessed as half life. The class given is ADME, cell-free, Canis lupus familiaris.
A short description of data set [6]: Stability in dog plasma assessed as half life.
The target of data set [7] is T2, Lysyl oxidase homolog 4 (Homo sapiens, UniProt Q96JB6).
T2 sequence (Q96JB6 whole entry): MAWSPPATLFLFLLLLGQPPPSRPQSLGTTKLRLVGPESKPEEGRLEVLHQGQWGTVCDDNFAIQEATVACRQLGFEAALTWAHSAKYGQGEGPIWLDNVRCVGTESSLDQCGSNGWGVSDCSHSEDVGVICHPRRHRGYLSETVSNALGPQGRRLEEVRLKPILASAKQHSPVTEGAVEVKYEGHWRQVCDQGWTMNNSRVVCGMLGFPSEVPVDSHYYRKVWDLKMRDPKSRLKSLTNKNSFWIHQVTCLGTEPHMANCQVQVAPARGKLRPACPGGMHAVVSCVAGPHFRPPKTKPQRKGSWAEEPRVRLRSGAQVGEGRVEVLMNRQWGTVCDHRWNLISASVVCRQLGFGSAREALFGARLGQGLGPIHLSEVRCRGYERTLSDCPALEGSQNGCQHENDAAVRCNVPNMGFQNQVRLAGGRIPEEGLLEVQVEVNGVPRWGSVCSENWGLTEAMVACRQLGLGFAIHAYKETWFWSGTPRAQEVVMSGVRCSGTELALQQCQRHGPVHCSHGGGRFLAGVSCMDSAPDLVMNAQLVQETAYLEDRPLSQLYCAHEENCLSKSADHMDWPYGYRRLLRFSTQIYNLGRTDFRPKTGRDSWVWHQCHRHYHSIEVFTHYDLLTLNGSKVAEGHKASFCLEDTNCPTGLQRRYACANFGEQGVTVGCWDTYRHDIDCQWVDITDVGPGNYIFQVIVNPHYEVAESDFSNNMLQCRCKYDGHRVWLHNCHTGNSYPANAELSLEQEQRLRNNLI
Nature of the data set: Inhibition of recombinant human LOXL4 using putrescine as substrate preincubated with enzyme for 30 mins followed by substrate addition and measured every 2.5 mins for 30 mins by Amplex-Red oxidation assay. Summed up: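 Recombinant human LOXL3 or LOXL4 preincubated 30 min at 37 °C with compound in 1.2 M urea/50 mM borate pH 8.2, then Amplex Red (120 µM)/HRP (1.5 U/mL) with 2 mM putrescine; fluorescence read every 2.5 min for 30 min.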

Data set [8] can be described thus: Stability in rat microsomes assessed as half life. The data set is classed as ADME, Microsome.
In data set [9] the target is T1, Lysyl oxidase homolog 2. Nature of the data set: Inhibition of LOXL2 in human IMR90 cells using putrescine as substrate preincubated with enzyme for 30 mins followed by substrate addition and measured every 2.5 mins for 30 mins by Amplex-Red oxidation assay. The data set is classed as cell-based. An outline of the steps:
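IMR90 fibroblasts grown in MEM/10% FBS to 80% confluence, then 48-72 h in phenol-red-free 0.1% FBS medium. Conditioned medium concentrated 40-fold (10 kDa). LOX and LOXL2 separated on a 50 kDa filter in 6 M urea/borate, then diluted back to 1.2 M urea. Preincubated 30 min at 37 °C with compound; Amplex Red/HRP/putrescine readout every 2.5 min over 30 min.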

Data set [10] in a line: Stability in dog microsomes assessed as half life. The class given is ADME, Canis lupus familiaris, Microsome.

With `CCOC(=O)c1ccc2c(c1)c(-c1cccc(S(=O)(=O)N(C)C)c1)c(C)n2C/C(F)=C/CN.Cl`, the inhibition result in data set [1] is “Active”. In addition, the Activity entry in data set [2] is “Non-Toxic”.

For the compound `Cc1c(-c2cccc(S(=O)(=O)N(C)C)c2)c2cc(C(=O)O)ccc2n1C/C(F)=C/CN.Cl`, the fraction unbound in [3] was 0.14. For the same compound, the “fold change (FC)” value in [4] is on record as 1. Besides, the half-life in [5] is > 2 h; in data set [6] it was > 2 h; in data set [8], > 1.5 h; in data set [10], > 1.5 h. Further, the values for the pIC50 in data set [7] and in data set [9] were 6.55 and 8.05, respectively.

Usually half-life stands for how long it takes for the measured level to halve. A word on the pIC50: it is −log10 of the IC50, conventionally taken in molar units.
